Results as given in ChEMBL document CHEMBL1649231, “In vitro activities of panduratin A against clinical Staphylococcus strains” (2009).
In brackets after ≈: the same amount, converted by molar mass.

Columns and labels:
Type in all cases: functional
Staphylococcus aureus [1] = assay: Antimicrobial activity against methicillin-susceptible Staphylococcus aureus assessed as susceptible isolates after 24 hrs by broth microdilution method
Staphylococcus simulans [2] = assay: Antimicrobial activity against methicillin-susceptible coagulase-negative Staphylococcus simulans after 24 hrs by broth microdilution method
In short: (§1)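 Clinical isolates came from blood, body fluids, genital secretions, pus or sputum, identified conventionally or by Vitek. MICs were run by CLSI M7-A6 broth microdilution in Mueller-Hinton broth with 5 × 10^5 CFU/ml inoculum. Agents were twofold serially diluted, starting from 10% DMSO. Drug-free and uninoculated controls were included. Plates were incubated aerobically at 37°C for 24 h; MIC is the lowest concentration giving no visible growth.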

Staphylococcus simulans [3] = assay: Antimicrobial activity against methicillin-resistant coagulase-negative Staphylococcus simulans after 24 hrs by broth microdilution method; in short: as §1
Staphylococcus aureus [4] = assay: Antimicrobial activity against methicillin-resistant Staphylococcus aureus assessed as resistant isolates after 24 hrs by broth microdilution method
Mammaliicoccus sciuri [5] = assay: Antimicrobial activity against methicillin-susceptible coagulase-negative Staphylococcus sciuri assessed as susceptible isolates after 24 hrs by broth microdilution method
In short: (§2)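 Clinical isolates from blood, body fluids, pus, sputum or genital secretions, identified conventionally or by Vitek, were tested alongside ATCC 29213 and ATCC 12228 controls. CLSI M7-A6 broth microdilution in Mueller-Hinton broth used twofold dilutions from a 10% DMSO solution and 5 × 10^5 CFU/ml inoculum. Drug-free and uninoculated wells served as controls; incubation was aerobic at 37°C for 24 h. MIC was the lowest concentration with no visible growth.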

[6] = tested on: Staphylococcus epidermidis; assay: Antimicrobial activity against methicillin-susceptible coagulase-negative Staphylococcus epidermidis after 24 hrs by broth microdilution method; in short: as §1
Staphylococcus aureus [7] = assay: Antimicrobial activity against methicillin-susceptible Staphylococcus aureus after 24 hrs by broth microdilution method; in short: as §1
Staphylococcus simulans [8] = assay: Bactericidal activity against methicillin-susceptible coagulase-negative Staphylococcus simulans after 24 hrs by plate counting method
In short: (§3)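 Clinical staphylococcal isolates from patient body fluids, blood, genital secretions, pus or sputum; species by conventional methods or Vitek. Twofold dilutions in Mueller-Hinton broth, inoculum 5 × 10^5 CFU/ml, 37°C aerobic 24 h (CLSI M7-A6 microdilution). About 100 μl from each well without visible growth spread on MHA; 37°C 24 h. MBC = lowest concentration giving no growth on agar.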

Mammaliicoccus sciuri [9] = assay: Antimicrobial activity against methicillin-resistant coagulase-negative Staphylococcus sciuri after 24 hrs by broth microdilution method; in short: as §1
Staphylococcus hominis [10] = assay: Bactericidal activity against methicillin-susceptible coagulase-negative Staphylococcus hominis after 24 hrs by plate counting method; in short: as §3
Staphylococcus aureus [11] = assay: Bactericidal activity against methicillin-susceptible Staphylococcus aureus after 24 hrs by plate counting method; in short: as §3
Staphylococcus hominis [12] = assay: Bactericidal activity against methicillin-resistant coagulase-negative Staphylococcus hominis after 24 hrs by plate counting method
[13] = tested on: Staphylococcus epidermidis; assay: Bactericidal activity against methicillin-susceptible coagulase-negative Staphylococcus epidermidis after 24 hrs by plate counting method; in short: as §3
Staphylococcus aureus [14] = assay: Antimicrobial activity against methicillin-resistant Staphylococcus aureus after 24 hrs by broth microdilution method; in short: as §1
Staphylococcus hominis [15] = assay: Antimicrobial activity against methicillin-resistant coagulase-negative Staphylococcus hominis assessed as resistant isolates after 24 hrs by broth microdilution method
Mammaliicoccus sciuri [16] = assay: Bactericidal activity against methicillin-resistant coagulase-negative Staphylococcus sciuri after 24 hrs by plate counting method; in short: as §3
[17] = tested on: Staphylococcus haemolyticus; assay: Antimicrobial activity against methicillin-susceptible coagulase-negative Staphylococcus haemolyticus assessed as susceptible isolates after 24 hrs by broth microdilution method
Staphylococcus aureus [18] = assay: Bactericidal activity against methicillin-resistant Staphylococcus aureus after 24 hrs by plate counting method
Staphylococcus hominis [19] = assay: Antimicrobial activity against methicillin-susceptible coagulase-negative Staphylococcus hominis after 24 hrs by broth microdilution method; in short: as §1
[20] = tested on: Staphylococcus epidermidis; assay: Antimicrobial activity against methicillin-resistant coagulase-negative Staphylococcus epidermidis assessed as susceptible isolates after 24 hrs by broth microdilution method
[21] = tested on: Staphylococcus haemolyticus; assay: Bactericidal activity against methicillin-susceptible coagulase-negative Staphylococcus haemolyticus after 24 hrs by plate counting method; in short: as §3
Staphylococcus hominis [22] = assay: Antimicrobial activity against methicillin-susceptible coagulase-negative Staphylococcus hominis assessed as resistant isolates after 24 hrs by broth microdilution method
[23] = tested on: Staphylococcus haemolyticus; assay: Bactericidal activity against methicillin-resistant coagulase-negative Staphylococcus haemolyticus after 24 hrs by plate counting method
Staphylococcus aureus [24] = assay: Antimicrobial activity against methicillin-resistant Staphylococcus aureus assessed as susceptible isolates after 24 hrs by broth microdilution method
Mammaliicoccus sciuri [25] = assay: Antimicrobial activity against methicillin-susceptible coagulase-negative Staphylococcus sciuri assessed as resistant isolates after 24 hrs by broth microdilution method
[26] = tested on: Staphylococcus haemolyticus; assay: Antimicrobial activity against methicillin-resistant coagulase-negative Staphylococcus haemolyticus after 24 hrs by broth microdilution method; in short: as §1
Mammaliicoccus sciuri [27] = assay: Antimicrobial activity against methicillin-susceptible coagulase-negative Staphylococcus sciuri after 24 hrs by broth microdilution method; in short: as §1
[28] = tested on: Staphylococcus epidermidis; assay: Antimicrobial activity against methicillin-resistant coagulase-negative Staphylococcus epidermidis after 24 hrs by broth microdilution method; in short: as §1
Staphylococcus aureus [29] = assay: Antimicrobial activity against methicillin-susceptible Staphylococcus aureus assessed as resistant isolates after 24 hrs by broth microdilution method
Staphylococcus simulans [30] = assay: Antimicrobial activity against methicillin-susceptible coagulase-negative Staphylococcus simulans assessed as susceptible isolates after 24 hrs by broth microdilution method; in short: as §2
[31] = tested on: Staphylococcus haemolyticus; assay: Antimicrobial activity against methicillin-susceptible coagulase-negative Staphylococcus haemolyticus after 24 hrs by broth microdilution method; in short: as §1
[32] = tested on: Staphylococcus epidermidis; assay: Antimicrobial activity against methicillin-resistant coagulase-negative Staphylococcus epidermidis assessed as resistant isolates after 24 hrs by broth microdilution method
[33] = tested on: Staphylococcus haemolyticus; assay: Antimicrobial activity against methicillin-resistant coagulase-negative Staphylococcus haemolyticus assessed as resistant isolates after 24 hrs by broth microdilution method
[34] = tested on: Staphylococcus epidermidis; assay: Antimicrobial activity against methicillin-susceptible coagulase-negative Staphylococcus epidermidis assessed as resistant isolates after 24 hrs by broth microdilution method
Staphylococcus hominis [35] = assay: Antimicrobial activity against methicillin-resistant coagulase-negative Staphylococcus hominis assessed as susceptible isolates after 24 hrs by broth microdilution method
[36] = tested on: Staphylococcus haemolyticus; assay: Antimicrobial activity against methicillin-resistant coagulase-negative Staphylococcus haemolyticus assessed as susceptible isolates after 24 hrs by broth microdilution method
[37] = tested on: Staphylococcus haemolyticus; assay: Antimicrobial activity against methicillin-susceptible coagulase-negative Staphylococcus haemolyticus assessed as resistant isolates after 24 hrs by broth microdilution method
Staphylococcus simulans [38] = assay: Bactericidal activity against methicillin-resistant coagulase-negative Staphylococcus simulans after 24 hrs by plate counting method; in short: as §3
Staphylococcus simulans [39] = assay: Antimicrobial activity against methicillin-resistant coagulase-negative Staphylococcus simulans assessed as resistant isolates after 24 hrs by broth microdilution method
[40] = tested on: Staphylococcus epidermidis; assay: Antimicrobial activity against methicillin-susceptible coagulase-negative Staphylococcus epidermidis assessed as susceptible isolates after 24 hrs by broth microdilution method
[41] = tested on: Staphylococcus epidermidis; assay: Bactericidal activity against methicillin-resistant coagulase-negative Staphylococcus epidermidis after 24 hrs by plate counting method
Mammaliicoccus sciuri [42] = assay: Antimicrobial activity against methicillin-resistant coagulase-negative Staphylococcus sciuri assessed as resistant isolates after 24 hrs by broth microdilution method
Mammaliicoccus sciuri [43] = assay: Bactericidal activity against methicillin-susceptible coagulase-negative Staphylococcus sciuri after 24 hrs by plate counting method; in short: as §3
Staphylococcus hominis [44] = assay: Antimicrobial activity against methicillin-susceptible coagulase-negative Staphylococcus hominis assessed as susceptible isolates after 24 hrs by broth microdilution method
Staphylococcus hominis [45] = assay: Antimicrobial activity against methicillin-resistant coagulase-negative Staphylococcus hominis after 24 hrs by broth microdilution method; in short: as §1
[46] = Staphylococcus epidermidis, 24 h
[47] = Staphylococcus haemolyticus, 24 h

Cc1onc(-c2ccccc2)c1C(=O)N[C@@H]1C(=O)N2[C@@H]1SC(C)(C)[C@@H]2C(=O)O [OXACILLIN]
Activity (Staphylococcus aureus [1]): 89% | MIC (Staphylococcus simulans [2]): 0.125 µg/mL (≈ 0.311 µM) | MIC50 (Staphylococcus simulans [2]): 0.125 µg/mL (≈ 0.311 µM) | MIC90 (Staphylococcus simulans [2]): 0.5 µg/mL (≈ 1.25 µM) | MIC50 (Staphylococcus simulans [3]): 64 µg/mL (≈ 159 µM) | MIC90 (Staphylococcus simulans [3]): 64 µg/mL (≈ 159 µM) | Activity (Staphylococcus aureus [4]): 100% | Activity (Mammaliicoccus sciuri [5]): 96% | MIC [6]: 0.125 µg/mL (≈ 0.311 µM) | MIC50 [6]: 0.125 µg/mL (≈ 0.311 µM) | MIC90 [6]: 0.5 µg/mL (≈ 1.25 µM) | MIC (Staphylococcus aureus [7]): 0.125 µg/mL (≈ 0.311 µM) | MIC50 (Staphylococcus aureus [7]): 0.125 µg/mL (≈ 0.311 µM) | MIC90 (Staphylococcus aureus [7]): 1 µg/mL (≈ 2.49 µM) | MBC50 (Staphylococcus simulans [8]): 2 µg/mL (≈ 4.98 µM) | MBC90 (Staphylococcus simulans [8]): 8 µg/mL (≈ 19.9 µM) | MBC (Staphylococcus simulans [8]; Staphylococcus simulans, 24 h): 0.25 µg/mL (≈ 0.623 µM) | MIC50 (Mammaliicoccus sciuri [9]): 64 µg/mL (≈ 159 µM) | MIC90 (Mammaliicoccus sciuri [9]): 64 µg/mL (≈ 159 µM) | MBC50 (Staphylococcus hominis [10]): 2 µg/mL (≈ 4.98 µM) | MBC90 (Staphylococcus hominis [10]): 8 µg/mL (≈ 19.9 µM) | MBC (Staphylococcus hominis [10]; Staphylococcus hominis, 24 h): 0.25 µg/mL (≈ 0.623 µM) | MBC50 (Staphylococcus aureus [11]): 16 µg/mL (≈ 39.9 µM) | MBC90 (Staphylococcus aureus [11]): 64 µg/mL (≈ 159 µM) | MBC (Staphylococcus aureus [11]; Staphylococcus aureus, 24 h): 1 µg/mL (≈ 2.49 µM) | MBC90 (Staphylococcus hominis [12]): 256 µg/mL (≈ 638 µM) | MBC (Staphylococcus hominis [12]; Staphylococcus hominis, 24 h): 1 µg/mL (≈ 2.49 µM) | MBC50 [13]: 2 µg/mL (≈ 4.98 µM) | MBC90 [13]: 8 µg/mL (≈ 19.9 µM) | MBC [13, 46]: 0.25 µg/mL (≈ 0.623 µM) | MIC50 (Staphylococcus aureus [14]): 64 µg/mL (≈ 159 µM) | MIC90 (Staphylococcus aureus [14]): 64 µg/mL (≈ 159 µM) | Activity (Staphylococcus hominis [15]): 74% | MBC90 (Mammaliicoccus sciuri [16]): 256 µg/mL (≈ 638 µM) | MBC (Mammaliicoccus sciuri [16]; Mammaliicoccus sciuri, 24 h): 1 µg/mL (≈ 2.49 µM) | Activity [17]: 96% | MBC50 (Staphylococcus aureus [18]): 256 µg/mL (≈ 638 µM) | MBC90 (Staphylococcus aureus [18]): 512 µg/mL (≈ 1280 µM) | MBC (Staphylococcus aureus [18]; Staphylococcus aureus, 24 h): 256 µg/mL (≈ 638 µM) | MIC (Staphylococcus hominis [19]): 0.125 µg/mL (≈ 0.311 µM) | MIC50 (Staphylococcus hominis [19]): 0.125 µg/mL (≈ 0.311 µM) | MIC90 (Staphylococcus hominis [19]): 0.5 µg/mL (≈ 1.25 µM) | Activity [20]: 26% | MBC50 [21]: 2 µg/mL (≈ 4.98 µM) | MBC90 [21]: 8 µg/mL (≈ 19.9 µM) | MBC [21, 47]: 0.25 µg/mL (≈ 0.623 µM) | Activity (Staphylococcus hominis [22]): 4% | MBC90 [23]: 256 µg/mL (≈ 638 µM) | MBC [23, 47]: 1 µg/mL (≈ 2.49 µM) | Activity (Staphylococcus aureus [24]): 0% | Activity (Mammaliicoccus sciuri [25]): 4% | MIC50 [26]: 64 µg/mL (≈ 159 µM) | MIC90 [26]: 64 µg/mL (≈ 159 µM) | MIC (Mammaliicoccus sciuri [27]): 0.125 µg/mL (≈ 0.311 µM) | MIC50 (Mammaliicoccus sciuri [27]): 0.125 µg/mL (≈ 0.311 µM) | MIC90 (Mammaliicoccus sciuri [27]): 0.5 µg/mL (≈ 1.25 µM) | MIC50 [28]: 64 µg/mL (≈ 159 µM) | MIC90 [28]: 64 µg/mL (≈ 159 µM) | Activity (Staphylococcus aureus [29]): 11% | Activity (Staphylococcus simulans [30]): 96% | MIC [31]: 0.125 µg/mL (≈ 0.311 µM) | MIC50 [31]: 0.125 µg/mL (≈ 0.311 µM) | MIC90 [31]: 0.5 µg/mL (≈ 1.25 µM) | Activity [32]: 74% | Activity [33]: 74% | Activity [34]: 4% | Activity (Staphylococcus hominis [35]): 26% | Activity [36]: 26% | Activity [37]: 4% | MBC90 (Staphylococcus simulans [38]): 256 µg/mL (≈ 638 µM) | MBC (Staphylococcus simulans [38]; Staphylococcus simulans, 24 h): 1 µg/mL (≈ 2.49 µM) | Activity (Staphylococcus simulans [39]): 74% | Activity [40]: 96% | MBC90 [41]: 256 µg/mL (≈ 638 µM) | MBC [41, 46]: 1 µg/mL (≈ 2.49 µM) | Activity (Mammaliicoccus sciuri [42]): 74% | MBC50 (Mammaliicoccus sciuri [43]): 2 µg/mL (≈ 4.98 µM) | MBC90 (Mammaliicoccus sciuri [43]): 8 µg/mL (≈ 19.9 µM) | MBC (Mammaliicoccus sciuri [43]; Mammaliicoccus sciuri, 24 h): 0.25 µg/mL (≈ 0.623 µM) | Activity (Staphylococcus hominis [44]): 96% | MIC50 (Staphylococcus hominis [45]): 64 µg/mL (≈ 159 µM) | MIC90 (Staphylococcus hominis [45]): 64 µg/mL (≈ 159 µM)
